Data taken from ChEMBL document CHEMBL1123452, “Synthesis and hypolipidemic activities of 5-thienyl-4-oxazoleacetic acid derivatives” (1986).

What was measured:
Rattus norvegicus [1] = species: Rattus norvegicus; assay: Percent decrease in serum cholesterol (Cho) after 7 days at 0.05 percent in the diet of SD male rats in comparison to control animals; format: functional
In short: (§1)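 Normal SD male rats, five per group. Compound mixed into CE-2 powder diet at 50 mg/100 g (mg %), fed ad libitum for 7 days; controls received plain CE-2 powder. Total serum cholesterol measured by the Zak method and triglyceride by the Van Handel method after the feeding period. Activity expressed as percent depression versus the control-group mean. Single experiments.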

Rattus norvegicus [2] = species: Rattus norvegicus; assay: Percent decrease in triglyceride (TG) after 7 days at 0.05 percent in the diet of SD male rats in comparison to control animals; format: functional; in short: as §1

Compound | Reduction (Rattus norvegicus [1]) | Reduction (Rattus norvegicus [2])
O=C(OCCc1nc(-c2ccc(F)cc2)oc1-c1ccsc1)c1cccnc1 | -2% | 3%
O=C(O)Cc1nc(-c2ccsc2)oc1-c1ccc(F)cc1 | 13% | 31%
CCOC(=O)Cc1nc(-c2ccc(C)cc2)oc1-c1cccs1 | 9% | -14%
COc1ccc(-c2nc(CC(=O)O)c(-c3ccsc3)o2)cc1 | 3% | 26%
CCOC(=O)Cc1nc(-c2ccc(Cl)cc2)oc1-c1cccs1 | 15% | -10%
CCOC(=O)Cc1nc(-c2ccccc2Cl)oc1-c1ccsc1 | -5% | 15%
O=C(O)Cc1nc(-c2ccc(Cl)cc2)oc1-c1ccccc1 | 6% | 14%
CCOC(=O)C(C)c1nc(-c2ccc(F)cc2)oc1-c1ccsc1 (configuration not stated) | 6% | 19%
O=C(O)Cc1nc(-c2ccccc2Cl)oc1-c1ccsc1 | 1% | 22%
CCCCCOC(=O)Cc1nc(-c2ccccc2)oc1-c1ccsc1 | 20% | 30%
CCCCCCCCCCCCOC(=O)Cc1nc(-c2ccc(F)cc2)oc1-c1ccsc1 | 18% | 34%
CCCCCOC(=O)Cc1nc(-c2ccc(Cl)cc2)oc1-c1ccsc1 | 19% | 45%
O=C(O)Cc1nc(-c2ccccc2)oc1-c1ccsc1 | 15% | 41%
CCOC(=O)Cc1nc(-c2ccc(F)cc2)oc1-c1ccccc1 | 3% | -4%
CCOC(=O)Cc1nc(-c2cc(OC)c(OC)c(OC)c2)oc1-c1ccccc1 | 0% | -19%
CCOC(=O)Cc1nc(-c2ccc(Br)cc2)oc1-c1ccc(F)cc1 | 12% | -5%
Cc1ccc(-c2oc(-c3ccc(Cl)cc3)nc2CC(=O)O)s1 | 9% | -4%
O=C(O)Cc1nc(-c2ccc(F)cc2)oc1-c1cccs1 | 17% | 27%
CCOC(=O)C(C)(C)Oc1ccc(Cl)cc1 [CLOFIBRATE] | 15% | 16%
C=CCc1nc(-c2ccc(F)cc2)oc1-c1ccsc1 | -2% | 3%
CCOC(=O)Cc1nc(-c2ccc(OC)cc2)oc1-c1ccsc1 | 4% | 0%
Cc1ccc(-c2nc(CC(=O)O)c(-c3ccsc3)o2)cc1 | 9% | 14%
CCOC(=O)Cc1nc(-c2ccc(F)cc2)oc1-c1cccs1 | 17% | 31%
CCOC(=O)Cc1nc(-c2ccccc2)oc1-c1ccccc1 | 13% | 6%
NC(=O)Cc1nc(-c2ccc(Cl)cc2)oc1-c1ccsc1 | 16% | 12%
O=C(Cc1nc(-c2ccc(Cl)cc2)oc1-c1ccsc1)OCc1cccnc1 | 13% | 3%

Compound | Reduction (Rattus norvegicus [1]) | Reduction (Rattus norvegicus [2])
O=C(O)Cc1nc(-c2ccc(Cl)cc2)oc1-c1cccs1 | 16% | 38%
O=C(O)Cc1nc(-c2ccc(Br)cc2)oc1-c1ccccc1 | 4% | -14%
CCOC(=O)Cc1nc(-c2ccccc2)oc1-c1cccs1 | 11% | 7%
O=C(O)Cc1nc(-c2ccccc2)oc1-c1ccccc1 | 6% | 20%
CCc1nc(-c2ccc(F)cc2)oc1-c1ccsc1 | -4% | 20%
CCOC(=O)Cc1nc(-c2ccccc2)oc1-c1ccsc1 | 15% | 41%
C=CCOC(=O)Cc1nc(-c2ccc(Cl)cc2)oc1-c1ccsc1 | 11% | 39%
OCCc1nc(-c2ccc(F)cc2)oc1-c1ccsc1 | 4% | 1%
CCNC(=O)Cc1nc(-c2ccc(F)cc2)oc1-c1ccsc1 | -5% | 23%
CCOC(=O)c1nc(-c2ccccc2)oc1-c1ccccc1 | 9% | -30%
CCOC(=O)Cc1nc(-c2cccc(Cl)c2)oc1-c1ccsc1 | 8% | 61%
CCOC(=O)Cc1nc(-c2ccsc2)oc1-c1ccc(F)cc1 | 11% | 15%
CCOC(=O)Cc1nc(-c2ccc(OC)cc2)oc1-c1ccccc1 | 0% | 15%
CCCCOC(=O)Cc1nc(-c2ccccc2)oc1-c1ccsc1 | 15% | 21%
CCOC(=O)Cc1nc(-c2ccc(Br)cc2)oc1-c1ccccc1 | 10% | -7%
O=C(O)Cc1nc(-c2ccccc2)oc1-c1cccs1 | -4% | 28%
COC(=O)c1nc(-c2ccc(F)cc2)oc1-c1ccsc1 | 5% | 16%
O=C(O)Cc1nc(-c2ccc(F)cc2)oc1-c1ccsc1 | 23% | 39%
CC(C(=O)O)c1nc(-c2ccc(F)cc2)oc1-c1ccsc1 (configuration not stated) | 6% | 40%
CCOC(=O)Cc1nc(-c2ccc(Cl)cc2)oc1-c1ccccc1 | 7% | -12%
O=C(O)Cc1nc(-c2cccc(Cl)c2)oc1-c1ccsc1 | 7% | 38%
O=C(O)CCc1nc(-c2ccc(Cl)cc2)oc1-c1ccsc1 | 5% | 51%
O=C(O)Cc1nc(-c2ccc(Cl)cc2)oc1-c1ccsc1 | 16% | 43%
CCOC(=O)Cc1nc(-c2ccc(Cl)c(Cl)c2)oc1-c1ccsc1 | 14% | 17%
CCOC(=O)Cc1nc(-c2ccc(Cl)cc2)oc1-c1ccsc1 | 16% | 47%
CCOC(=O)Cc1nc(-c2ccc(F)cc2)oc1-c1ccsc1 | 19% | 41%

Compound | Reduction (Rattus norvegicus [1]) | Reduction (Rattus norvegicus [2])
CCOC(=O)Cc1nc(-c2ccc(Cl)cc2)oc1-c1ccc(Br)s1 | 0% | 20%
CCOC(=O)Cc1nc(-c2ccc(C)cc2)oc1-c1ccsc1 | 5% | 4%
COC(=O)Cc1nc(-c2ccc(Cl)cc2)oc1-c1ccsc1 | 14% | 29%
CCOC(=O)Cc1nc(-c2ccc(Cl)cc2)oc1-c1ccc(C)s1 | 4% | 39%
CC(C)OC(=O)Cc1nc(-c2ccc(F)cc2)oc1-c1ccsc1 | 8% | 27%
O=C(OCc1nc(-c2ccc(F)cc2)oc1-c1ccsc1)c1cccnc1 | 0% | 17%
CCCCNC(=O)Cc1nc(-c2ccc(F)cc2)oc1-c1ccsc1 | -8% | 13%
O=C(O)c1ncoc1-c1ccccc1 | 2% | 11%
O=C(O)Cc1nc(-c2ccc(Cl)c(Cl)c2)oc1-c1ccsc1 | 9% | 34%
NC(=O)Cc1nc(-c2ccccc2)oc1-c1ccsc1 | 20% | 3%
CCOC(=O)Cc1nc(-c2ccc(F)cc2)oc1-c1ccc(F)cc1 | 7% | 39%
O=C(Cc1nc(-c2ccc(Cl)cc2)oc1-c1ccsc1)OCC(O)CO (configuration not stated) | 15% | 43%
CCOC(=O)CCc1nc(-c2ccc(Cl)cc2)oc1-c1ccsc1 | 0% | 34%
CCOC(=O)Cc1nc(-c2ccc(Cl)cc2)oc1-c1ccc(F)cc1 | 22% | 3%
CC(C)OC(=O)Cc1nc(-c2ccc(Cl)cc2)oc1-c1ccsc1 | 9% | 29%
CCCCOC(=O)Cc1nc(-c2ccc(F)cc2)oc1-c1ccsc1 | 20% | 19%
CCN(CC)C(=O)Cc1nc(-c2ccc(F)cc2)oc1-c1ccsc1 | -2% | 2%
CCCCCOC(=O)Cc1nc(-c2ccc(F)cc2)oc1-c1ccsc1 | 13% | 20%
NC(=O)Cc1nc(-c2ccc(F)cc2)oc1-c1ccsc1 | 19% | 13%
CCCCOC(=O)Cc1nc(-c2ccc(Cl)cc2)oc1-c1ccsc1 | 22% | 17%
OCc1nc(-c2ccc(F)cc2)oc1-c1ccsc1 | -10% | -34%
CCCCCCCCOC(=O)Cc1nc(-c2ccc(F)cc2)oc1-c1ccsc1 | 12% | 13%
CCCCCCCCCCCCCCCCCCOC(=O)Cc1nc(-c2ccc(F)cc2)oc1-c1ccsc1 | 18% | 26%
CCOC(=O)Cc1nc(-c2ccc(C)cc2)oc1-c1ccccc1 | 5% | -18%
